# Data reported in ChEMBL document CHEMBL2034851, “Synthesis and antiviral evaluation of C5-substituted-(1,3-diyne)-2'-deoxyuridines” (Eur J Med Chem, 2012).
# Assays:
# [1] = Lipophilicity, log P of the compound; assay type: physicochemical; details: octanol/water
# [2] = Cytostatic against human HEL cells assessed as reduction in cell growth after 3 days by coulter counter; assay type: cell-based
# Summary of the method: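 HEL cells were seeded at 5 × 10³ cells/well and grown for 24 h. Medium with varying compound concentrations was then added and plates were incubated 3 days at 37 °C. Cells were counted with a Coulter counter. CC50 is the concentration reducing cell proliferation by 50% versus untreated controls.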
# [3] = Cytotoxicity against human HEL cells assessed as change in cell morphology by microscopic analysis; assay type: cell-based
# Summary of the method: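 MCC is the compound concentration producing a microscopically visible change in cell morphology, scored on the cell cultures used for the antiviral tests.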
# [4] = test system: Human betaherpesvirus 5; assay: Antiviral activity against Human cytomegalovirus AD169 infected in HEL cells assessed as reduction in virus-induced cytopathicity; assay type: functional, organism-based; details: Human betaherpesvirus 5, AD169, HEL
# Summary of the method: (§1)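 Confluent HEL cell monolayers in microtiter plates were inoculated with 100 CCID50 of virus or 20 PFU. After 1–2 h adsorption, residual virus was removed. Cultures were then incubated with graded compound concentrations. Cytopathicity was read once it was complete in untreated infected controls. EC50 is the concentration giving 50% reduction of virus-induced cytopathicity or plaque formation.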
# [5] = test system: Human betaherpesvirus 5; assay: Antiviral activity against Human cytomegalovirus Davis infected in HEL cells assessed as reduction in virus-induced cytopathicity; assay type: functional, organism-based; details: Human betaherpesvirus 5, Davis; summary of the method: as §1
# [6] = test system: Human alphaherpesvirus 3; assay: Antiviral activity against thymidine kinase-deficient Varicella-zoster virus 07/1 infected in HEL cells assessed as reduction in virus-induced cytopathicity; assay type: functional, organism-based; details: Human alphaherpesvirus 3, 07/1, HEL
# Summary of the method: (§2)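 Confluent HEL cell monolayers in 96-well plates were inoculated with 100 CCID50 or 20 PFU of virus and left 1–2 h for adsorption. Residual virus was removed and cells were incubated with serial compound dilutions. Read-out was taken once cytopathicity was complete in untreated infected controls. EC50 is the concentration giving 50% reduction of virus-induced cytopathicity or plaque formation.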
# [7] = test system: Human alphaherpesvirus 3; assay: Antiviral activity against thymidine kinase-positive Varicella-zoster virus YS infected in HEL cells assessed as reduction in virus-induced cytopathicity; assay type: functional, organism-based; details: Human alphaherpesvirus 3, YS; summary of the method: as §2
# [8] = test system: Human alphaherpesvirus 3; assay: Antiviral activity against thymidine kinase-positive Varicella-zoster virus OKA infected in HEL cells assessed as reduction in virus-induced cytopathicity; assay type: functional, cell-based; details: Human alphaherpesvirus 3, strain Oka vaccine
# Summary of the method: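 Confluent HEL cell monolayers in 96-well plates were inoculated with 100 CCID50 or 20 PFU of virus and left 1–2 h for adsorption. Residual virus was removed and cells were incubated with serial compound dilutions. Read-out was taken once cytopathicity was complete in untreated infected controls.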
# [9] = test system: Human alphaherpesvirus 1; assay: Antiviral activity against thymidine kinase-deficient Herpes simplex virus 1 infected in HEL cells assessed as reduction in viral plaque formation; assay type: functional, organism-based; details: Human alphaherpesvirus 1, HEL; summary of the method: as §1
# [10] = test system: Human alphaherpesvirus 2; assay: Antiviral activity against Herpes simplex virus 2 G infected in HEL cells assessed as reduction in viral plaque formation; assay type: functional, organism-based; details: Human alphaherpesvirus 2, strain G; summary of the method: as §1
# [11] = test system: Vaccinia virus; assay: Antiviral activity against Vaccinia virus infected in HEL cells assessed as reduction in viral plaque formation; assay type: functional, organism-based; details: Orthopoxvirus vaccinia; summary of the method: as §2
# [12] = test system: Human alphaherpesvirus 1; assay: Antiviral activity against Herpes simplex virus 1 KOS infected in HEL cells assessed as reduction in viral plaque formation; assay type: functional, organism-based; details: Human alphaherpesvirus 1, KOS; summary of the method: as §1
Compound,logP [1],CC50 at 72 h [2],MCC [3],EC50 [4],EC50 [5],EC50 [6],EC50 [7],EC50 [8],EC50 [9],EC50 [10],EC50 [11],EC50 [12]
O=c1[nH]c(=O)n([C@H]2C[C@H](O)[C@@H](CO)O2)cc1C#CC#CCO,-1.45,> 100 µM,> 100 µM,> 100 µM,> 100 µM,> 100 µM,6.24 µM,2.1 µM,–,–,–,–
O=c1[nH]c(=O)n([C@H]2C[C@H](O)[C@@H](CO)O2)cc1/C=C/Br [BRIVUDINE],–,> 100 µM,> 150 µM,–,–,74 µM,0.0075 µM,0.0087 µM,–,–,–,–
CCCc1ccc(C#CC#Cc2cn([C@H]3C[C@H](O)[C@@H](CO)O3)c(=O)[nH]c2=O)cc1,2.36,52 µM,100 µM,> 20 µM,> 20 µM,14 µM,2.77 µM,3.7 µM,–,–,–,–
O=c1[nH]c(=O)n([C@H]2C[C@H](O)[C@@H](CO)O2)cc1C#CC#Cc1ccccc1,0.96,100 µM,100 µM,> 20 µM,> 20 µM,> 20 µM,> 20 µM,> 20 µM,–,–,–,–
Nc1cccc(C#CC#Cc2cn([C@H]3C[C@H](O)[C@@H](CO)O3)c(=O)[nH]c2=O)c1,0.13,> 100 µM,> 100 µM,> 100 µM,> 100 µM,> 100 µM,–,> 100 µM,–,–,–,–
Nc1ccn(C[C@@H](CO)OCP(=O)(O)O)c(=O)n1 [CIDOFOVIR],–,64 µM,> 350 µM,–,1.1 µM,–,–,–,–,–,–,–
Nc1nc2c(ncn2COC(CO)CO)c(=O)[nH]1 [GANCICLOVIR],–,130 µM,> 350 µM,7.5 µM,7.1 µM,–,–,–,–,–,–,–
CCCCCCc1ccc(C#CC#Cc2cn([C@H]3C[C@H](O)[C@@H](CO)O3)c(=O)[nH]c2=O)cc1,3.7,35 µM,100 µM,> 20 µM,> 20 µM,9.5 µM,6.44 µM,8.8 µM,–,–,–,–
Nc1nc2c(ncn2COCCO)c(=O)[nH]1 [ACYCLOVIR],–,470 µM,> 300 µM,–,–,92 µM,2.18 µM,–,–,–,–,–
CC(O)CC#CC#Cc1cn([C@H]2C[C@H](O)[C@@H](CO)O2)c(=O)[nH]c1=O (stereo partly drawn),–,9.5 µM,> 100 µM,> 100 µM,> 100 µM,> 100 µM,12.7 µM,20 µM,–,–,–,–
Nc1ccc(C#CC#Cc2cn([C@H]3C[C@H](O)[C@@H](CO)O3)c(=O)[nH]c2=O)cc1,0.13,> 100 µM,> 100 µM,> 100 µM,> 100 µM,> 100 µM,–,> 100 µM,–,–,–,–
O=c1[nH]c(=O)n([C@H]2C[C@H](O)[C@@H](CO)O2)cc1C#CC#Cc1ccc([N+](=O)[O-])cc1,0.9,89 µM,100 µM,> 20 µM,> 20 µM,> 20 µM,–,> 20 µM,–,–,–,–
O=c1[nH]c(=O)n([C@H]2C[C@H](O)[C@@H](CO)O2)cc1C#CC#Cc1ccccn1,–,1.5 µM,> 20 µM,49 µM,> 4 µM,20 µM,2.06 µM,5.1 µM,–,–,–,–
COc1cc(C#CC#Cc2cn([C@H]3C[C@H](O)[C@@H](CO)O3)c(=O)[nH]c2=O)cc(OC)c1,–,> 100 µM,> 100 µM,> 100 µM,> 100 µM,> 100 µM,38.1 µM,39 µM,–,–,–,–
O=c1[nH]c(=O)n([C@H]2C[C@H](O)[C@@H](CO)O2)cc1C#CC#CCC1CCCC1,1.43,89 µM,> 100 µM,> 100 µM,> 100 µM,> 100 µM,33.7 µM,42 µM,–,–,–,–
Cc1cc(C#CC#Cc2cn([C@H]3C[C@H](O)[C@@H](CO)O3)c(=O)[nH]c2=O)ccc1F,–,45 µM,100 µM,> 20 µM,> 20 µM,> 20 µM,9.13 µM,14 µM,–,–,–,–
O=c1[nH]c(=O)n([C@H]2C[C@H](O)[C@@H](CO)O2)cc1C#CC#Cc1ccc(OC(F)(F)F)cc1,2.39,55 µM,100 µM,> 20 µM,> 20 µM,> 4 µM,1.08 µM,0.9 µM,14.5 µM,10 µM,20 µM,14.5 µM
O=c1[nH]c(=O)n([C@H]2C[C@H](O)[C@@H](CO)O2)cc1C#CC#CC1CC1,–,> 100 µM,> 100 µM,> 100 µM,> 100 µM,> 100 µM,–,> 100 µM,–,–,–,–
